# Published values from different studies.
# Lines come from different studies, so protocols differ.
# Target: Glycogen synthase kinase-3 alpha (GSK3A, Homo sapiens, UniProt P49840)
SMILES,observed,action,method,tested at,quantity,result
CCN(CC)CCNC(=O)c1c(C)[nH]c(/C=C2\C(=O)Nc3ccc(F)cc32)c1C,enzyme activity,inhibitor,,10 µM,inhibition,36%
COc1cc2ncnc(Nc3ccc(Oc4ccccc4)c(C)c3C)c2cc1OC,enzyme activity,inhibitor,,1 µM,inhibition,2%
CNC(=O)Nc1ccc2c(c1)CC[C@@]21OC(=O)N(CC(=O)N(Cc2ccc(F)cc2)[C@@H](C)C(F)(F)F)C1=O,cell-free assay,,competition with immobilised ligand,1 µM,remaining binding,99%
O=C1NC(=O)c2cc(Nc3ccc(F)cc3)c(Nc3ccc(F)cc3)cc21,cell-free assay,inhibitor,,0.5 µM,remaining signal,88.2%
Cc1ccc(Nc2nccc(N(C)c3ccc4c(C)n(C)nc4c3)n2)cc1S(N)(=O)=O,enzyme activity,inhibitor,,0.3 µM,inhibition,-12%
CCN(CC)c1ccc(C2=NNC(=O)CC2C)cc1[N+](=O)[O-] (stereo not drawn),enzyme activity,inhibitor,,10 µM,remaining activity,89%
O=C(N[C@H]1CCCCC/C=C\C2C[C@@]2(C(=O)O)NC(=O)[C@@H]2C[C@@H](Oc3ccncc3)CN2C1=O)OC1CCCC1 (stereo partly drawn),cell-free assay,,competition with immobilised ligand,1 µM,remaining binding,100%
O=S(=O)(Nc1cc(Sc2ncn[nH]2)c(O)c2ccccc12)c1ccc(-c2ccccc2)cc1,enzyme activity,inhibitor,,1 µM,remaining activity,≥ 75%
Cn1cnc(Br)c1C1=CN(c2ncnc3[nH]cnc23)CCS1,enzyme activity,inhibitor,radiometric,50 nM,inhibition,14.8%
C=CC(=O)Nc1cc(Nc2nccc(Nc3cc(Cl)c(F)cc3C(C)(C)O)n2)c(OC)cc1N1CC[C@@H](N(C)C)C1,enzyme activity,inhibitor,,1 µM,inhibition,0%
CNC(=O)c1cc(Oc2ccc(NC(=O)Nc3ccc(Cl)c(C(F)(F)F)c3)cc2)ccn1,cell-free assay,,,0.5 µM,remaining signal,103%
Cc1c[nH]c2nccc(Oc3c(F)cc(Nc4cc(Cl)nc(N)n4)cc3F)c12,cell-free assay,,competition with immobilised ligand,0.1 µM,remaining binding,95%
Nc1ncnc2occ(-c3ccc(NC(=O)Nc4cc(C(F)(F)F)ccc4F)cc3)c12,enzyme activity,inhibitor,,20 µM,remaining activity,17%
N#CCCc1ccc2c(c1)-c1[nH]c3ccc([N+](=O)[O-])cc3c1CC(=O)N2,cell-free assay,,,0.5 µM,remaining signal,0.804%
O=C(Nc1cnc(Oc2ccc(F)cc2)nc1)N1CCc2ncccc2[C@@H]1c1ccc(F)cc1,cell-free assay,,competition with immobilised ligand,1 µM,remaining binding,93%
CC(C)(C)c1nc2c(s1)c1nc(N)ncc1c1ccc(NS(=O)(=O)c3c(F)cccc3F)c(F)c12,enzyme activity,inhibitor,radiometric,1 µM,remaining activity,88%
COc1cccc2c(NCc3ccccc3)nc(-n3c(N)nc4ccccc43)nc12,target engagement in cells,inhibitor,chemoproteomics,20 mM,inhibition,2%
C[C@@H]1CN(c2cc(-c3n[nH]c4ccc(OC5(C)CC5)cc34)ncn2)C[C@H](C)O1,cell-free assay,,competition with immobilised ligand,0.1 µM,remaining binding,100%
CN1CC(Oc2cnc(C#N)cc2-c2ccn3nc(NC(=O)C4CC4)cc3c2)C1,enzyme activity,inhibitor,,1 µM,inhibition,-14%
O=C(N1CCS(=O)(=O)CC1)N1C[C@H](c2ccc(OC(F)(F)F)cc2)C[C@H](c2nc(C3CC3)no2)C1,cell-free assay,,competition with immobilised ligand,1 µM,remaining binding,100%
c1ccc(CNc2nc(N3CCOc4ccccc43)nc3c2CCCC3)cc1,target engagement in cells,inhibitor,chemoproteomics,20 mM,inhibition,0%
O=C(Nc1cnn(-c2csc(C(=O)NC3COC3)c2)c1)Nc1c(F)cccc1Cl,enzyme activity,inhibitor,,5 µM,remaining activity,93.5%
CS(=O)(=O)N1CCCC(NC(=O)[C@H](CCC2CCCCC2)NC(=O)c2ccc(CNC(=O)c3cnc4ccccn34)cc2)C1 (stereo partly drawn),cell-free assay,,competition with immobilised ligand,0.1 µM,remaining binding,100%
CCCS(=O)(=O)Nc1ccc(F)c(C(=O)c2c[nH]c3ncc(-c4ccc(Cl)cc4)cc23)c1F,enzyme activity,inhibitor,,1 µM,inhibition,< 10%
Cc1cc(NC(=O)c2cccc3cc(-c4cccc5[nH]nc(N)c45)ccc23)ccc1F,enzyme activity,inhibitor,,0.1 µM,activity vs control,121%
Cc1nc(Cc2cccc(C(F)(F)F)c2)sc1-c1ccc(C(N)=O)nc1,cell-free assay,,competition with immobilised ligand,1 µM,remaining binding,82%
O=C1Nc2ccc(Cl)cc2C1=Cc1cc(Cl)c(O)c(Cl)c1,cell-free assay,,,0.5 µM,remaining signal,76.1%
